{"data": "Published values of several laboratories", "target": "Inhibitor of nuclear factor kappa-B kinase subunit alpha (CHUK, Homo sapiens, UniProt O15111)", "Sequence (O15111 1-745, as in one of the studies)": "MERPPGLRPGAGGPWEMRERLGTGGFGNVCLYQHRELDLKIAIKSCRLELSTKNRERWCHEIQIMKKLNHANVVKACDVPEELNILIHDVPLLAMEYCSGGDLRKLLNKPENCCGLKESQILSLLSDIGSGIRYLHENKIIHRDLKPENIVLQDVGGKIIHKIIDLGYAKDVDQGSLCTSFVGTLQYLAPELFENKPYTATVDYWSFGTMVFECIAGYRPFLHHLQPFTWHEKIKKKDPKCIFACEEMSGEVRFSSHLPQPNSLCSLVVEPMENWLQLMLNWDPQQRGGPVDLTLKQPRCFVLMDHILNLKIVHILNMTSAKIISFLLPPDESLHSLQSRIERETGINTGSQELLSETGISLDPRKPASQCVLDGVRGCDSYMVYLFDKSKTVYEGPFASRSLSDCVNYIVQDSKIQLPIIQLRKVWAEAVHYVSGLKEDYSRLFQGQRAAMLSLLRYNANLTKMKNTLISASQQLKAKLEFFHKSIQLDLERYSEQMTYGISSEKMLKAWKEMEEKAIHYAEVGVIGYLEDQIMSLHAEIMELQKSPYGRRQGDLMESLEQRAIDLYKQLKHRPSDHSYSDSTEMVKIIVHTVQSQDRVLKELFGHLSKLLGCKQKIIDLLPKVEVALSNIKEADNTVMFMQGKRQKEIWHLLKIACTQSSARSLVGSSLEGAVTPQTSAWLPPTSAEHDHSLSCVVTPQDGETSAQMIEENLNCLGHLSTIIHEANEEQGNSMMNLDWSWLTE", "note": "Lines come from different studies, so protocols differ."}
{"SMILES": "O=C(NCc1ncc(C(F)(F)F)cc1Cl)c1ccc2c(c1)C1(CCS(=O)(=O)CC1)[C@H](C1CC1)N2S(=O)(=O)c1ccc(F)cc1", "observed": "cell-free assay", "technique": "competition with immobilised ligand", "tested at": "1 µM", "measurement": "remaining binding", "result": "77%"}
{"SMILES": "Cc1sc(C(=O)NC2COC2)cc1-n1cc(NC(=O)Nc2c(F)cccc2Cl)cn1", "observed": "enzyme activity", "mode": "inhibitor", "tested at": "10 µM", "measurement": "remaining activity", "result": "101%"}
{"SMILES": "CCN(CC)CCNC(=O)c1c(C)[nH]c(/C=C2\\C(=O)Nc3ccc(F)cc32)c1C", "observed": "enzyme activity", "mode": "inhibitor", "tested at": "10 µM", "measurement": "inhibition", "result": "52%"}
{"SMILES": "Cc1ccc(C(=O)Nc2ccc(CN3CCN(C)CC3)c(C(F)(F)F)c2)cc1C#Cc1cnc2cccnn12", "observed": "enzyme activity", "mode": "inhibitor", "tested at": "23.5 nM", "measurement": "remaining activity", "result": "19%"}
{"SMILES": "CCCCNc1ncc2c(-c3ccc(F)cc3)nn(C[C@H]3CC[C@H](N)CC3)c2n1", "observed": "target engagement in cells", "mode": "inhibitor", "technique": "chemoproteomics", "tested at": "20 mM", "measurement": "inhibition", "result": "4.9%"}
{"SMILES": "Cc1cnc(NC2CCOCC2)nc1-n1cnc(C(=O)NC(CN)c2cc(F)cc(Cl)c2)c1 (stereo not drawn)", "observed": "enzyme activity", "mode": "inhibitor", "technique": "radiometric", "tested at": "1 µM", "measurement": "remaining activity", "result": "92%"}
{"SMILES": "CCN(CC)c1ccc(C2=NNC(=O)CC2C)cc1[N+](=O)[O-] (stereo not drawn)", "observed": "enzyme activity", "mode": "inhibitor", "tested at": "10 µM", "measurement": "remaining activity", "result": "109%"}
{"SMILES": "Nc1ncnc2occ(-c3ccc(NC(=O)Nc4cc(C(F)(F)F)ccc4F)cc3)c12", "observed": "enzyme activity", "mode": "inhibitor", "tested at": "20 µM", "measurement": "remaining activity", "result": "0%"}
{"SMILES": "NS(=O)(=O)c1cc(NC(=O)Cc2ccccc2)ccc1Oc1cccc(Cl)c1", "observed": "cell-free assay", "technique": "competition with immobilised ligand", "tested at": "1 µM", "measurement": "remaining binding", "result": "63%"}
{"SMILES": "CNCc1ccc(-c2cc(-c3nc(-c4ccc(S(=O)(=O)C(C)C)cc4)cnc3N)on2)cc1", "observed": "enzyme activity", "mode": "inhibitor", "tested at": "0.4 µM", "measurement": "inhibition", "result": "17%"}
{"SMILES": "CN([C@@H]1CCc2c(CC(=O)O)c3cc(S(C)(=O)=O)ccc3n2C1)S(=O)(=O)c1ccc(F)cc1", "observed": "cell-free assay", "technique": "competition with immobilised ligand", "tested at": "1 µM", "measurement": "remaining binding", "result": "100%"}
{"SMILES": "c1ccc(CNc2nc(N3CCOc4ccccc43)nc3c2CCCC3)cc1", "observed": "target engagement in cells", "mode": "inhibitor", "technique": "chemoproteomics", "tested at": "20 mM", "measurement": "inhibition", "result": "10.8%"}
{"SMILES": "Cc1ccc(Nc2nccc(N(C)c3ccc4c(C)n(C)nc4c3)n2)cc1S(N)(=O)=O", "observed": "cell-free assay", "mode": "inhibitor", "tested at": "0.5 µM", "measurement": "remaining signal", "result": "99.4%"}
{"SMILES": "COc1cc(Cl)c(C(=O)N[C@@H](CN[C@H]2CC[C@@H](N)CC2)Cc2ccc(C#N)cc2)cc1-c1ccc(CN[C@H](C)c2ccc(C)cc2)o1", "observed": "enzyme activity", "mode": "inhibitor", "tested at": "1 µM", "measurement": "remaining activity", "result": "95%"}
{"SMILES": "CN(C)C(=O)Cn1cc(-c2nc(C3(c4ccc(-c5cnc(N)nc5)cc4)CC3)no2)cn1", "observed": "cell-free assay", "technique": "competition with immobilised ligand", "tested at": "1 µM", "measurement": "remaining binding", "result": "100%"}
{"SMILES": "O=C1NC(=O)c2cc(Nc3ccc(F)cc3)c(Nc3ccc(F)cc3)cc21", "observed": "cell-free assay", "mode": "inhibitor", "tested at": "0.5 µM", "measurement": "remaining signal", "result": "99.2%"}
{"SMILES": "Cc1c(C(=O)O)cc(-c2ccc(C3CCNCC3)cc2)c2ccc(-c3ccc(C(F)(F)F)cc3)cc12", "observed": "cell-free assay", "technique": "competition with immobilised ligand", "tested at": "1 µM", "measurement": "remaining binding", "result": "98%"}
{"SMILES": "CSc1nc(C)c(-c2ccnc(Nc3ccc(N4CCOCC4)cc3)c2)[nH]1", "observed": "enzyme activity", "mode": "inhibitor", "tested at": "10 µM", "measurement": "inhibition", "result": "48.8%"}
{"SMILES": "CNC(=O)c1cc(Oc2ccc(NC(=O)Nc3ccc(Cl)c(C(F)(F)F)c3)cc2)ccn1", "observed": "enzyme activity", "mode": "inhibitor", "tested at": "0.3 µM", "measurement": "inhibition", "result": "-10%"}
{"SMILES": "CC/C(=N\\NC(=O)NCc1cccc(O)c1)c1ccc(O)c(C)c1O", "observed": "enzyme activity", "mode": "inhibitor", "tested at": "0.1 µM", "measurement": "inhibition", "result": "0.7%"}
{"SMILES": "CC(=O)C1=C(C)N(c2cccc(C(F)(F)F)c2)C(=O)N[C@@H]1c1ccc(C#N)nc1", "observed": "cell-free assay", "technique": "competition with immobilised ligand", "tested at": "1 µM", "measurement": "remaining binding", "result": "100%"}
{"SMILES": "CC(C)(C)c1nc(-c2cccc(NS(=O)(=O)c3c(F)cccc3F)c2F)c(-c2ccnc(N)n2)s1", "observed": "enzyme activity", "mode": "inhibitor", "technique": "radiometric", "tested at": "1 µM", "measurement": "remaining activity", "result": "97%"}
{"SMILES": "C#Cc1cccc(Nc2ncnc3cc(OCCOC)c(OCCOC)cc23)c1", "observed": "cell-free assay", "tested at": "0.5 µM", "measurement": "remaining signal", "result": "94.2%"}
{"SMILES": "CC(=O)N1CCC(c2ccc(C(=O)NC3=NCCN3)cc2C(F)(F)F)CC1", "observed": "cell-free assay", "technique": "competition with immobilised ligand", "tested at": "1 µM", "measurement": "remaining binding", "result": "90%"}
